Laboratory results from ChEMBL document CHEMBL2384917, “Design, synthesis and biological evaluation of novel 3,4,5-trisubstituted aminothiophenes as inhibitors of p53-MDM2 interaction. Part 1” (Bioorg Med Chem, 2013).

What was measured:
[1] = system: A549; experiment: Selectivity ratio of IC50 for human p53-null PC3 cells to IC50 for human A549 cells expressing wild type p53; assay type: functional
[2] = system: PC-3; experiment: Cytotoxicity against human p53-null PC3 cells assessed as growth inhibition after 72 hrs by SRB assay; assay type: functional, cell-based; details: PC-3, 72 h
Method in brief: (§1)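 Cells seeded in 96-well plates, cultured overnight, then exposed to serial compound concentrations for 72 h. Fixed with 10% (w/v) TCA at 4 °C for 1 h, stained 30 min with 0.4% SRB in 1% acetic acid, washed with 1% acetic acid, bound dye dissolved in 10 mmol unbuffered Tris base, absorbance read at 515 nm. Inhibition calculated relative to untreated control wells; IC50 derived.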

[3] = system: A549; experiment: Cytotoxicity against human A549 cells expressing wild type p53 assessed as growth inhibition after 72 hrs by SRB assay; assay type: functional, cell-based; details: A549, 72 h; method in brief: as §1
[4] = target: Tumour suppressor p53/oncoprotein Mdm2 (Homo sapiens, UniProt Q00987); experiment: (§2) Inhibition of p53-MDM2 (unknown origin) interaction expressed in Escherichia coli BL-21 (DE3) after 1 hr by fluorescence polarization assay
[5] = target: Tumour suppressor p53/oncoprotein Mdm2 (Homo sapiens, UniProt P04637+Q00987); experiment: as §2
Tumour suppressor p53/oncoprotein Mdm2 (Homo sapiens, UniProt P04637+Q00987), sequence (P04637 whole entry): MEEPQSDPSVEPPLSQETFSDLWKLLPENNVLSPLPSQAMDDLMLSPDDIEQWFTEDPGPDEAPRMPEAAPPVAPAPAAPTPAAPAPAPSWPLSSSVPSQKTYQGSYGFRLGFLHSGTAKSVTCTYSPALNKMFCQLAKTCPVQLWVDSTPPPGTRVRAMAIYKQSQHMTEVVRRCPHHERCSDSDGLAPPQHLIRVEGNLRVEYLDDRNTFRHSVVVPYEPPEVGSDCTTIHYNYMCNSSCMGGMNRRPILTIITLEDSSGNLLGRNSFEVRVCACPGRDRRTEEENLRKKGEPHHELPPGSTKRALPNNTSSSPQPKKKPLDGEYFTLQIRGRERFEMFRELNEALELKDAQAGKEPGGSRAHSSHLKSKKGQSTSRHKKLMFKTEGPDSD
Tumour suppressor p53/oncoprotein Mdm2 (Homo sapiens, UniProt P04637+Q00987), sequence (Q00987 whole entry): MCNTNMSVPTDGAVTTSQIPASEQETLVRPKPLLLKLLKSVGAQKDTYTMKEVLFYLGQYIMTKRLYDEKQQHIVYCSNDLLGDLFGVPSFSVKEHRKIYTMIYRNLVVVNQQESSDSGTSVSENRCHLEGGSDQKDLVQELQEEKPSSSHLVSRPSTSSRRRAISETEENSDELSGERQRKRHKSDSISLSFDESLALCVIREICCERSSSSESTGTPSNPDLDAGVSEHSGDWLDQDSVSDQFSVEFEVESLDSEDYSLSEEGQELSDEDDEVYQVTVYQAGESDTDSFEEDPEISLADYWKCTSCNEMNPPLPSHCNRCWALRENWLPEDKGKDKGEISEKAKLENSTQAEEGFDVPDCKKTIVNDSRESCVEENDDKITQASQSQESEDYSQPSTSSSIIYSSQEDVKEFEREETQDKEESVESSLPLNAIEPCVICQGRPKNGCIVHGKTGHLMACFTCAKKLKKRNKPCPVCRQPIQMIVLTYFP

Tumour suppressor p53/oncoprotein Mdm2 (Homo sapiens, UniProt Q00987), sequence (P04637 whole entry): as the sequence (P04637 whole entry) above
Tumour suppressor p53/oncoprotein Mdm2 (Homo sapiens, UniProt Q00987), sequence (Q00987 whole entry): as the sequence (Q00987 whole entry) above

## CN1CCN(C(=O)c2c(N)sc(-c3ccc(Cl)cc3)c2-c2ccc(Cl)cc2)CC1
[1]
  Ratio IC50: 22
[2]
  IC50: 13.1 µM
[3]
  IC50: 0.59 µM
[4]
  Ki: 1.52 µM

## CC1CN(C(=O)c2c(N)sc(-c3ccc(Cl)cc3)c2-c2ccc(Cl)cc2)CCN1 (configuration not stated)
[2]
  IC50: 7.21 µM
[3]
  IC50: 4.93 µM
[4]
  Ki: 17.7 µM

## CCCCNC(=O)c1c(N)sc(-c2ccc(Cl)cc2)c1-c1ccc(Cl)cc1
[2]
  IC50: 17.8 µM
[3]
  IC50: 8.17 µM
[4]
  Ki: 0.55 µM

## CC(C)CNC(=O)c1c(N)sc(-c2ccc(Cl)cc2)c1-c1ccc(Cl)cc1
[2]
  IC50: 21 µM
[4]
  Ki: 4.13 µM

## CC(C)(C)NC(=O)c1c(N)sc(-c2ccc(Cl)cc2)c1-c1ccc(Cl)cc1
[2]
  IC50: 15.1 µM
[3]
  IC50: 8.85 µM
[4]
  Ki: 0.81 µM

## Nc1sc(-c2ccc(Cl)cc2)c(-c2ccc(Cl)cc2)c1C(=O)Nc1ccccc1
[2]
  IC50: > 50 µM
[3]
  IC50: 25 µM
[4]
  Ki: > 50 µM

## Nc1sc(-c2ccc(Cl)cc2)c(-c2ccc(Cl)cc2)c1C(=O)NCc1ccccc1
[2]
  IC50: 31.8 µM
[3]
  IC50: 16.3 µM
[4]
  Ki: 0.15 µM

## COc1ccc(CNC(=O)c2c(N)sc(-c3ccc(Cl)cc3)c2-c2ccc(Cl)cc2)cc1
[2]
  IC50: 29.5 µM
[3]
  IC50: 18.2 µM
[4]
  Ki: 0.64 µM

## CC(=O)Nc1sc(-c2ccc(Cl)cc2)c(-c2ccc(Cl)cc2)c1C(=O)N1CCCCC1
[2]
  IC50: 10.3 µM
[3]
  IC50: 6.01 µM
[4]
  Ki: 3.57 µM

## O=C(CCN1CCOCC1)Nc1sc(-c2ccc(Cl)cc2)c(-c2ccc(Cl)cc2)c1C(=O)N1CCCCC1
[2]
  IC50: > 25 µM
[3]
  IC50: > 25 µM
[5]
  Ki: Not Active

## CS(=O)(=O)Nc1sc(-c2ccc(Cl)cc2)c(-c2ccc(Cl)cc2)c1C(=O)NC1CC1
[4]
  Ki: > 50 µM

## CCOC(=O)Nc1sc(-c2ccc(Cl)cc2)c(-c2ccc(Cl)cc2)c1C(=O)NC1CC1
[2]
  IC50: 27.6 µM
[3]
  IC50: 39.8 µM
[5]
  Ki: Not Active

## O=C(NCCN1CCOCC1)Nc1sc(-c2ccc(Cl)cc2)c(-c2ccc(Cl)cc2)c1C(=O)NC1CC1
[5]
  Ki: Not Active

## CCN(CC)CCNC(=O)Nc1sc(-c2ccc(Cl)cc2)c(-c2ccc(Cl)cc2)c1C(=O)NC1CC1
[5]
  Ki: Not Active

## COC(=O)c1c(N)sc(-c2ccc(Cl)cc2)c1-c1ccc(Cl)cc1
[4]
  Ki: 1.52 µM

## Nc1sc(-c2ccc(Cl)cc2)c(-c2ccc(Cl)cc2)c1C(=O)NC1CC1
[4]
  Ki: 0.54 µM

## Nc1sc(-c2ccc(Cl)cc2)c(-c2ccc(Cl)cc2)c1C(=O)NC1CCC1
[2]
  IC50: 24.8 µM
[3]
  IC50: 12.5 µM
[4]
  Ki: 1.12 µM

## Nc1sc(-c2ccc(Cl)cc2)c(-c2ccc(Cl)cc2)c1C(=O)NC1CCCC1
[2]
  IC50: 21.2 µM
[3]
  IC50: 6.79 µM
[4]
  Ki: 0.54 µM

## Nc1sc(-c2ccc(Cl)cc2)c(-c2ccc(Cl)cc2)c1C(=O)NC1CCCCC1
[4]
  Ki: 0.23 µM

## Nc1sc(-c2ccc(Cl)cc2)c(-c2ccc(Cl)cc2)c1C(=O)NC1CCC(O)CC1 (configuration not stated)
[1]
  Ratio IC50: 22
[2]
  IC50: 5.67 µM
[3]
  IC50: 0.25 µM
[4]
  Ki: 0.99 µM

## Nc1sc(-c2ccc(Cl)cc2)c(-c2ccc(Cl)cc2)c1C(=O)N1CCCC1
[4]
  Ki: 0.74 µM

## Nc1sc(-c2ccc(Cl)cc2)c(-c2ccc(Cl)cc2)c1C(=O)N1CCCCC1
[2]
  IC50: 14.3 µM
[3]
  IC50: 4.62 µM
[4]
  Ki: 1.21 µM

## CC1CCN(C(=O)c2c(N)sc(-c3ccc(Cl)cc3)c2-c2ccc(Cl)cc2)CC1
[2]
  IC50: 5.75 µM
[3]
  IC50: 1.75 µM
[4]
  Ki: 0.8 µM

## Nc1sc(-c2ccc(Cl)cc2)c(-c2ccc(Cl)cc2)c1C(=O)N1CCCCC1=O
[2]
  IC50: 4.94 µM
[3]
  IC50: 1.82 µM
[4]
  Ki: 1.55 µM

## Nc1sc(-c2ccc(Cl)cc2)c(-c2ccc(Cl)cc2)c1C(=O)N1CCC(=O)CC1
[2]
  IC50: 1.34 µM
[3]
  IC50: 2.01 µM
[4]
  Ki: 2.19 µM

## Nc1sc(-c2ccc(Cl)cc2)c(-c2ccc(Cl)cc2)c1C(=O)N1CCC(=O)CC1=O
[2]
  IC50: 9.23 µM
[3]
  IC50: 4.09 µM
[4]
  Ki: 3.52 µM

## Nc1sc(-c2ccc(Cl)cc2)c(-c2ccc(Cl)cc2)c1C(=O)N1CCOCC1
[1]
  Ratio IC50: 6
[2]
  IC50: 11.7 µM
[3]
  IC50: 1.87 µM
[4]
  Ki: 0.43 µM

## Nc1sc(-c2ccc(Cl)cc2)c(-c2ccc(Cl)cc2)c1C(=O)N1CCNCC1
[2]
  IC50: 2.71 µM
[3]
  IC50: 1.02 µM
[4]
  Ki: 6.81 µM
